Rows were chosen to be rich in hits. Some 1.9% of all compounds tested hit in one or more screens of this group.
M4 PAM: human M4 muscarinic receptor positive allosteric modulators, primary screen, CHO-K1 cells, Fluo-8 calcium fluorescence; Muscarinic acetylcholine receptor M4 (Homo sapiens), P08173; CHO-K1 hM4/Gqi5, ACh EC20; 0% = ACh EC20, 100% = maximal ACh; activation, % at 3 µM; 360,000 compounds, 0.4% hits; AID 624126, 2012;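 active = activation above its plate's cutoff, the mean activation of sample wells plus 3 SD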
Target sequence (P08173 whole entry, looked up): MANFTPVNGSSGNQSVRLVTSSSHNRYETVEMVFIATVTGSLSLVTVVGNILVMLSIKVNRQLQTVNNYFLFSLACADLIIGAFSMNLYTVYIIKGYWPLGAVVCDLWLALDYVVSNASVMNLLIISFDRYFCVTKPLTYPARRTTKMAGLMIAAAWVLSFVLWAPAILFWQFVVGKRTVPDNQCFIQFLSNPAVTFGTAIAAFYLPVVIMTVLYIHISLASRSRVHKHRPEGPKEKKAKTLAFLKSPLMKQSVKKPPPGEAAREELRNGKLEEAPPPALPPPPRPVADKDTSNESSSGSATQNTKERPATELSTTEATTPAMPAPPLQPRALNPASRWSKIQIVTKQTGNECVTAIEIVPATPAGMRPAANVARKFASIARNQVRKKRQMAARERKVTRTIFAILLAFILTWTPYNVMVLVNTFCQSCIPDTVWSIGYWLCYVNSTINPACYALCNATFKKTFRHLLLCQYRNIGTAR
M4 antag: human M4 muscarinic receptor antagonists, primary screen, CHO cells, Fluo-8 calcium fluorescence; inhibition, % at 3 µM; 360,000 compounds, 0.73% hits; AID 624125, 2012; CHO-hM4 cells, ACh EC80; Muscarinic acetylcholine receptor M4 (Homo sapiens), P08173;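 active = inhibition above its plate's cutoff, the mean inhibition of sample wells plus 3 SD, cut at about 27% in these data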;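 also: 0% = acetylcholine EC80 with DMSO and 100% = DMSO without agonist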
M5 PAM: human M5 muscarinic receptor positive allosteric modulators, primary screen, CHO-K1 cells, Fluo-8 calcium fluorescence; 360,000 compounds, 0.3% hits; activation, % at 3 µM; CHO-K1 hM5, ACh EC20 PAM; 0% = ACh EC20, 100% = ACh EC100;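 active = activation above the run cutoff, the mean activation of all test compounds plus 3 SD, cut at about 18% in these data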
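Assay system: CHO-K1 hM5 cells / Incubation: Fluo-8 loading 80 min at 37 °C plus 30 min room temperature / Technique: Fluo-8 calcium dye fluorescence, kinetic read / Repeats: single replicate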
CHRM5 antagonist: human M5 muscarinic receptor antagonists, primary screen, CHO cells, Fluo-8 calcium fluorescence | Muscarinic acetylcholine receptor M5 (Homo sapiens), P08912 | CHO-hM5 cells, ACh EC80 | inhibition, % at 3 µM | 360,000 compounds, 0.59% hits;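 active = inhibition above a per-plate cutoff, the mean of that plate's test compounds plus 3 SD, cut at about 27% in these data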;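 also: 0% = acetylcholine EC80 with DMSO and 100% = DMSO without agonist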
CHRM5 agonist: human M5 muscarinic receptor agonists, primary screen, CHO-K1 cells, Fluo-8 calcium fluorescence; Muscarinic acetylcholine receptor M5 (Homo sapiens), P08912; CHO-K1 hM5 cells; 0% DMSO wells, 100% maximal acetylcholine response; activation, % at 3 µM; 360,000 compounds, 0.19% hits;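 active = activation above the run's mean over test compounds plus 3 SD, cut at about 23% in these data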;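 also: signal is peak over basal fluorescence ratio across the kinetic read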
M4 ag: human M4 muscarinic receptor agonists, primary screen, CHO-K1 cells, Fluo-8 calcium fluorescence; activation, % at 3 µM; 360,000 compounds, 0.14% hits; CHO-K1 hM4/Gqi5; vehicle 0%, full acetylcholine response 100%;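 active = activation above the run mean over all test wells plus 3 SD, cut at about 32% in these data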;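 also: peak over basal fluorescence ratio per well then scaled between controls; 0% = DMSO wells and 100% = acetylcholine at EC100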
* marks the source's active call; other numbers are inactive results.

SMILES	M4 PAM	M4 antag	M5 PAM	CHRM5 antagonist	CHRM5 agonist	M4 ag
C#Cc1cccc(Nc2nc(NCCOC)nc3ccsc23)c1	-11.0	14.3	-11.4	16.1	4.9	18.5
CCOc1cc(/C=N/NC(=O)Cc2ccc(C(F)(F)F)cc2[N+](=O)[O-])c(Br)cc1OC	9.1	-14.4	21.9*	-8.3	0.7	0.2
CCN1/C(=C/c2ccc3cc(C)ccc3[n+]2CC)Sc2cc(C)ccc21	-16.6	16.9	-21.9	41.7*	7.8	11.2
COC(=O)c1ccc(NC(=O)Nc2ccc(F)c(Cl)c2)cc1	-8.4	8.7	-20.8	30.7*	14.6	24.6
O=C(CCN1C(=O)CC1c1ccco1)N1CCOCC1 (stereo unspecified)	7.4	-1.9	2.8	-2.9	0.8	1.2
CC1CCN(CC(=O)Nc2ccccc2-c2ccccc2)CC1	-12.7	27.2*	-24.3	9.3	-6.2	-2.4
O=C(O)COc1ccc(F)cc1Br	-6.1	-5.8	-1.0	-2.2	1.5	0.4
Cn1c(-c2ccc3c(c2)OCO3)cnc1NCc1cccc(Cl)c1	-25.1	32.3*	-19.7	12.2	-6.7	1.7
COc1cccc(NC(=O)C2C3C=CC(O3)C2C(=O)NCc2cccnc2)c1 (stereo unspecified)	36.5*	2.2	2.9	5.6	0.1	0.4
COc1ccccc1C(CNC(=O)c1cccc(S(=O)(=O)N2CCCc3ccccc32)c1)N(C)C (stereo unspecified)	-14.3	26.0	-44.7	67.4*	-10.8	3.9
CSc1ccc(S(=O)(=O)N(CC(=O)NN=C2CCN(C)CC2)c2ccc(C)cc2)cc1	17.3	-8.1	23.0*	-3.8	4.8	2.1
O=C(C1CCCCC1)N1CCC2CC1c1cc(N3CCCCC3)ccc12 (stereo unspecified)	-12.7	37.2*	-7.0	11.2	-1.7	2.9
CC(C)n1cc(CN2CCCC(C(=O)Nc3ccccc3Oc3cccnc3)C2)cn1 (stereo unspecified)	3.6	-6.8	1.1	-1.6	-2.9	1.8
CCn1cc(C(=O)NCCCOC)c(=O)c2cc(S(=O)(=O)N(C)C3CCCCC3)ccc21	-2.9	-3.3	-4.8	-1.5	-0.5	5.6
Cc1sc2nc(CN3CCOCC3)nc(N3CCOCC3)c2c1C	8.1	3.0	-2.5	-3.0	-1.8	0.0
COC(CN(C)C(=O)c1ccc(CS(=O)(=O)c2ccccc2C)o1)OC	5.1	1.3	-0.8	1.2	-4.8	1.7
CC(=O)Nc1ccc(Nc2c3c4c(cccc4n(C)c2=O)C(=O)c2ccccc2-3)cc1	-8.7	4.9	-8.0	3.4	1.7	7.7
CCCn1c(=S)[nH]c2cc(C(=O)NCC3CCCO3)ccc2c1=O (stereo unspecified)	-2.2	7.2	-5.3	4.2	3.8	4.4
COc1ccc2[nH]c(=O)c(CNC3CCCCC3)cc2c1	22.9*	-21.7	23.4*	-1.3	1.9	2.2
CCCS(=O)(=O)NC(=O)C1(C)CCCN(C(=O)c2ccc(C(=O)OC)cc2)C1 (stereo unspecified)	1.5	4.1	-1.5	6.4	-1.3	0.6
COC(=O)Cc1ccc(OC2(C)CCN(Cc3csc4ccccc34)C2)cc1 (stereo unspecified)	-13.3	54.2*	-19.0	6.7	-2.1	1.1
O=C(Nc1cccc(-c2cnc3ccccc3n2)c1)c1ccccc1	4.4	-5.5	-4.3	-2.1	1.4	0.9
CC(=O)C[C@H](O)CC(=O)[C@H]1OC(=O)CC/C=C\Cc2ccccc21	25.3*	-2.9	6.3	-7.0	3.9	2.0
CC(C)N(Cc1ccccc1)C(=O)COC(=O)c1cnc(Cl)c(Cl)c1	-0.2	-2.4	-8.0	13.4	-6.0	4.1

Screening results: PubChem, The Scripps Research Institute Molecular Screening Center
